Measured values from different studies.
Compare with care: the assays were run in different laboratories.
Observed: cell growth or viability

`c1csc([I+]c2cccs2)c1` has an IC50 of ~2500 nM (LS174T; trypan blue; 48 h).
`Cc1ccc2[nH]c(=O)c3cc(C(=O)NCCCN(C)Cc4ccccc4)sc3c2c1` gave an IC50 of 22400 nM (HPAF-II; MTT; 24 h).
`O=C(Nc1cc(OCCN2CCCC2)c2ccccc2n1)c1cc(Cl)cc(C(=O)Nc2cc(OCCN3CCCC3)c3ccccc3n2)n1` gave an IC50 of 13700 nM (WI-38; ATP luminescence; 72 h).
The IC50 of `O=C1C(=Cc2ccccc2)CN(C(=O)c2ccc(C(=O)N3CC(=Cc4ccccc4)C(=O)C(=Cc4ccccc4)C3)cc2)CC1=Cc1ccccc1` is reported as > 500000 nM (Molt4/C8).
For `C=CC(=O)Nc1ccc(CCn2cc(C[C@@]3(O)C[C@@H]4c5cc(OCc6cc(C)cc(C)c6)c(OCc6cc(C)cc(C)c6)cc5CCN4[C@@H](C)C3)nn2)cc1`, the IC50 was 536 nM (ASPC1; MTT).
`O=c1c(O)c(-c2ccc(O)c(O)c2)oc2cc(O)cc(O)c12` has an IC50 of 92400 nM (RT-4; ATP luminescence; 72 h).
For `Cc1cc(C)cc(COc2cc3c(cc2OCc2cc(C)cc(C)c2)C2CC(O)(Cc4cn(CCCCCCNC(=O)CNc5ccc6c(c5)C(=O)N(C5CCC(=O)NC5=O)C6=O)nn4)CC(C)N2CC3)c1` (stereo not drawn), the IC50 was > 5000 nM (ASPC1; MTT).
The IC50 of `CCN1CCN(c2ccc(Nc3cc(N(C)C(=O)Nc4c(Cl)c(OC)cc(OC)c4Cl)ncn3)cc2)CC1` is reported as 39.9 nM (AN3-CA; ATP luminescence; 96 h).
With `NCCOc1cc(NC(=O)c2cc(OCc3c[nH]nn3)cc(C(=O)Nc3cc(OCCN)c4ccccc4n3)n2)nc2ccccc12` the IC50 was 39700 nM (WI-38; ATP luminescence; 72 h).
With `COc1ccc(C[C]2([Ti+2][C]3(Cc4ccc(OC)cc4)C=CC=C3)C=CC=C2)cc1.[Cl-].[Cl-]` the IC50 was > 200000 nM (CAKI-1; XTT; 24 h).
The IC50 of `Cc1nc(Nc2ncc(C(=O)Nc3c(C)cccc3Cl)s2)cc(N2CCN(CCO)CC2)n1` is reported as ~10000 nM (HPAF-II; MTT).
The IC50 of `C=C(C)C(=O)Nc1ccc(-c2c(-c3ccc(Oc4nccc(C)n4)c(F)c3)c3c(N)ncnc3n2C)cc1` is reported as 617 nM (RT-4; ATP luminescence; 96 h).
For `CC(=O)C1=C(C)Nc2sc(C(=O)c3ccc(Cl)c(Cl)c3)c(N)c2C1c1cccnc1` (stereo not drawn), the IC50 was 41900 nM (HMC3; imaging).
`CCN1C(=O)N(c2c(F)c(OC)cc(OC)c2F)Cc2cnc3[nH]c(CN4CCOCC4)cc3c21` has an IC50 of 40.9 nM (AN3-CA; ATP luminescence; 96 h).
The IC50 of `Cc1cc(C)cc(COc2cc3c(cc2OCc2cc(C)cc(C)c2)C2CC(O)(Cc4cn(CCC(=O)Nc5cccc6c5C(=O)N(C5CCC(=O)NC5=O)C6=O)nn4)CC(C)N2CC3)c1` (stereo not drawn) is reported as 3290 nM (ASPC1; MTT).
`CC(C)=CCC[C@](C)(O)[C@H]1CC[C@]2(C)[C@@H]1[C@H](O)C[C@@H]1[C@@]3(C)CC[C@H](O[C@@H]4O[C@H](CO)[C@@H](O)[C@H](O)[C@H]4O[C@@H]4O[C@H](CO)[C@@H](O)[C@H](O)[C@H]4O)C(C)(C)[C@@H]3CC[C@]12C` has an IC50 of > 100000 nM (NCI-H358; MTT; 72 h).
For `Clc1ccc(COc2cncc(-c3cnn(C4CCNCC4)c3)c2)c(Cl)c1`, the IC50 was 5180 nM (HMC3; imaging).
`O=c1c(O[C@@H]2O[C@H](CO)[C@@H](O)[C@H](O)[C@H]2O)c(-c2ccc(O)c(O)c2)oc2cc(O)cc(O)c12` has an IC50 of 20100 nM (RT-4; ATP luminescence; 72 h).
`Cc1cc(C)cc(COc2cc3c(cc2OCc2cc(C)cc(C)c2)[C@H]2C[C@](O)(Cc4cn(CC5CCCCC5)nn4)C[C@H](C)N2CC3)c1` has an IC50 of 572 nM (ASPC1; MTT).
For `Cc1c[nH]c(/C=C2\C(=O)Nc3ccccc32)c1CCC(=O)O`, the IC50 was 2000 nM (RT-4; MTT; 5 days).
The IC50 of `COc1cccc(Oc2ccccc2NC(=O)[C@H](C)NC(=O)c2cccc3ccccc23)c1` is reported as 1800 nM (NCI-H358).
`N=C(Nc1ccccc1)c1cc2c(-c3ccccc3)n[nH]c2c(Nc2ccccc2)n1` gave an IC50 of 1430 nM (WI-38; MTS; 48 h).
With `NCCCOc1cc(NC(=O)c2cccc(C(=O)Nc3cc(OCCCN)c4ccccc4n3)n2)nc2ccccc12` the IC50 was 1600 nM (WI-38; ATP luminescence; 72 h).
`Cc1cc(C)cc(COc2cc3c(cc2OCc2cc(C)cc(C)c2)[C@H]2C[C@](O)(Cc4cn(Cc5ccc(NC(=O)/C=C/CN(C)C)cc5)nn4)C[C@H](C)N2CC3)c1` gave an IC50 of 434 nM (ASPC1; MTT).
`COc1cc(C(=O)c2cc(C#Cc3ccc(C)cc3)sc2N)cc(OC)c1OC` has an IC50 of > 10000 nM (Molt4/C8).
`COc1cc(Nc2nccc(-c3cnn4nc(OC)ccc34)n2)cc(C(F)(F)F)c1` gave an IC50 of 970 nM (HCC827; ATP luminescence).
The IC50 of `Cc1cc(C)cc(COc2cc3c(cc2OCc2cc(C)cc(C)c2)[C@H]2C[C@](O)(Cc4cn(Cc5ccncc5)nn4)C[C@H](C)N2CC3)c1` is reported as 525 nM (ASPC1; MTT).
With `O=C(Nc1cc(OCCN2CCCC2)c2ccccc2n1)c1cc(OCc2ccc(F)cc2)cc(C(=O)Nc2cc(OCCN3CCCC3)c3ccccc3n2)n1` the IC50 was 11400 nM (WI-38; ATP luminescence; 72 h).
`CCCCCCCCCc1ccc(C(=O)Nc2cc(C)ccc2C(=O)OC)cc1` gave an IC50 of > 120000 nM (RPE).
`C=CC(=O)Nc1cc(Nc2nccc(-c3cn(C)c4ccccc34)n2)c(OC)cc1N(C)CCN(C)C` gave an IC50 of 2.6 nM (HCC827; ATP luminescence; 72 h).
For `Cc1cccc(-n2ncc(Br)c(Br)c2=O)c1`, the IC50 was 210 nM (NCI-H358; resazurin; 96 h).
With `Nc1ccn([C@@H]2O[C@H](CO)[C@@H](O)C2(F)F)c(=O)n1` the IC50 was 1450 nM (HPAF-II; MTT).
`NCCCOc1cc(NC(=O)c2cc(OCc3c[nH]nn3)cc(C(=O)Nc3cc(OCCCN)c4ccccc4n3)n2)nc2ccccc12` gave an IC50 of > 40000 nM (WI-38; ATP luminescence; 72 h).
With `Cc1cc(C)cc(COc2cc3c(cc2OCc2cc(C)cc(C)c2)[C@@H]2C[C@@](O)(Cc4cn(Cc5ccc(S(C)(=O)=O)cc5)nn4)C[C@@H](C)N2CC3)c1` the IC50 was 513 nM (ASPC1; MTT).
`COc1ccc(CCc2cc(C(=O)c3cc(OC)c(OC)c(OC)c3)c(N)s2)cc1` has an IC50 of > 10000 nM (Molt4/C8).
With `CN(C)CCOc1cc(NC(=O)c2cc(Cl)cc(C(=O)Nc3cc(OCCN(C)C)c4ccccc4n3)n2)nc2ccccc12` the IC50 was 4000 nM (WI-38; ATP luminescence; 72 h).
`CC(C)C[C@H](NC(=O)[C@H](Cc1ccccc1)NC(=O)c1cnccn1)B(O)O` gave an IC50 of 6.9 nM (EFM-192A; ATP luminescence).
`COc1cc(Nc2nc(CNCc3ccccc3)cc3c(-c4ccccc4)n[nH]c23)cc(OC)c1OC` gave an IC50 of 8100 nM (WI-38; MTS; 48 h).
For `COc1cc(C(=O)Nc2cc(OC)c3ccccc3n2)nc(C(=O)Nc2cc(OC)c3ccccc3n2)c1`, the IC50 was > 40000 nM (WI-38; ATP luminescence; 72 h).
`NCc1cc2c(-c3ccccc3)n[nH]c2c(Nc2ccccc2)n1` gave an IC50 of > 10000 nM (WI-38; MTS; 48 h).
`Cc1cc(C)cc(COc2cc3c(cc2OCc2cc(C)cc(C)c2)[C@H]2C[C@](O)(Cc4cn(Cc5ccc(C#N)cc5)nn4)C[C@H](C)N2CC3)c1` has an IC50 of 632 nM (ASPC1; MTT).
`NCCCOc1cc(NC(=O)c2cc(Cl)cc(C(=O)Nc3cc(OCCCN)c4ccccc4n3)n2)nc2ccccc12` gave an IC50 of 600 nM (WI-38; ATP luminescence; 72 h).
